Read-outs that look alike come from different tables or passages of the source.
Key:
[1] = test system: SK-N-MC Ewing sarcoma cell line; test: DIMSCAN in vitro testing, 96 h; assay type: cell-based; details: for IC50: Homo sapiens, 96 h
How it was run: (§1)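 Neuroblastoma and Ewing sarcoma lines, STR-verified and maintained as in the originators' reports. Exposed for 96 h to test compound (DMSO stock diluted in medium) at 1 nM–10 μM. Viable cells quantified by fluorescein diacetate fluorescence with DIMSCAN digital image microscopy. Absolute IC50 = concentration giving 50% growth inhibition vs controls. Relative IC50 = concentration giving 50% of the maximum inhibitory effect.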

[2] = test system: COG-E-352 Ewing sarcoma cell line; test: DIMSCAN in vitro testing, 96 h; assay type: cell-based; details: for IC50: 96 h
How it was run: as §1

[3] = test system: CHLA-136 neuroblastoma cell line; test: DIMSCAN in vitro testing, 96 h; assay type: cell-based; details: for IC50: Neuroblastoma cell, 96 h
How it was run: as §1

[4] = test system: NB-EBc1 neuroblastoma cell line; test: DIMSCAN in vitro testing, 96 h; assay type: cell-based; details: for IC50: Neuroblastoma cell, 96 h
How it was run: as §1

[5] = test system: KT-10 Wilms xenograft; assay type: in vivo, mice
How it was run: (§2)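 Female CB17 scid mice bearing subcutaneous tumors, 10 per group. Dosed by oral gavage twice daily, 5 days weekly for 6 weeks, at 20.8, 10.4, 5.2 or 2.6 mg/kg, in 10% 2-hydroxypropyl-β-cyclodextrin/1% sodium bicarbonate. Event = quadrupled tumor volume; EFS by Kaplan–Meier, exact log-rank test. Per-mouse scores PD/SD/PR (≥50% regression)/CR (<0.10 cm3)/MCR; group median reported. PR, CR and MCR count as objective responses.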

[6] = test system: NB-1771 Neuroblastoma xenograft; assay type: in vivo, mice
How it was run: as §2

[7] = test system: NB-EBc1 Neuroblastoma xenograft; assay type: in vivo, mice
How it was run: as §2

[8] = test system: ALL-2 ALL B-precursor xenograft; test: ALL xenograft; assay type: in vivo, mice
How it was run: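 Female NOD/scid mice inoculated intravenously with leukemia cells, 8 per group. Test compound suspended in 10% 2-hydroxypropyl-β-cyclodextrin/1% sodium bicarbonate in water. Given by oral gavage twice daily, 5 days weekly for 3 weeks, at 20.8, 10.4, 5.2 or 2.6 mg/kg. Blood %hCD45 of leukocytes tracked; event = hCD45 reaching 25%. EFS by Kaplan–Meier, exact log-rank vs controls. Median group response from individual scores.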

COc1cc(Nc2ncc3c(n2)-c2ccc(Cl)cc2C(c2c(F)cccc2OC)=NC3)ccc1C(=O)O [MLN8237]
IC50 ([1]; read-out: Absolute IC50): 0.072 µM | IC50 ([1]; read-out: Relative IC50): 0.066 µM | Ymin ([1]; minimum T/C): 2.8% | IC50 ([2]; read-out: Absolute IC50): 0.043 µM | IC50 ([2]; read-out: Relative IC50): 0.035 µM | Ymin ([2]; COG-E-352, minimum T/C): 11.4% | Ymin ([3]; CHLA-136, minimum T/C): 10.4% | IC50 ([3]; read-out: Absolute IC50): 0.039 µM | IC50 ([3]; read-out: Relative IC50): 0.036 µM | Ymin ([4]; NB-EBc1, minimum T/C): 3.6% | IC50 ([4]; read-out: Absolute IC50): 0.05 µM | IC50 ([4]; read-out: Relative IC50): 0.049 µM | EFS T/C ([5]; 2.6 mg/kg): 1.0 | EFS activity ([5]; 2.6 mg/kg): Low | Estimate of median time to event ([5]; 2.6 mg/kg): 9.6 days | Median group response ([5]; 2.6 mg/kg): PD1 (if the TGD value ≤1.5, that mouse was considered PD1) | Response activity ([5]; 2.6 mg/kg): Low | Tumor volume T/C ([5]; 2.6 mg/kg): 0.84 | Median RTV/hCD45 at end of study ([5]; 2.6 mg/kg): >4 | EFS T/C ([5]; 5.2 mg/kg): 1.7 | EFS activity ([5]; 5.2 mg/kg): Low | Estimate of median time to event ([5]; 5.2 mg/kg): 16.0 days | Median group response ([5]; 5.2 mg/kg): PD2 (if the TGD value >1.5, the mouse was considered PD2) | Response activity ([5]; 5.2 mg/kg): Int | Tumor volume T/C ([5]; 5.2 mg/kg): 0.71 | Median RTV/hCD45 at end of study ([5]; 5.2 mg/kg): >4 | EFS T/C ([5]; 10.4 mg/kg): 1.5 | EFS activity ([5]; 10.4 mg/kg): Low | Estimate of median time to event ([5]; 10.4 mg/kg): 14.6 days | Median group response ([5]; 10.4 mg/kg): PD1 (if the TGD value ≤1.5, that mouse was considered PD1) | Response activity ([5]; 10.4 mg/kg): Low | Tumor volume T/C ([5]; 10.4 mg/kg): 0.53 | Median RTV/hCD45 at end of study ([5]; 10.4 mg/kg): >4 | EFS T/C ([5]; 20.8 mg/kg): >4.4 | EFS activity ([5]; 20.8 mg/kg): High | Median group response ([5]; 20.8 mg/kg): MCR | Response activity ([5]; 20.8 mg/kg): High | Tumor volume T/C ([5]; 20.8 mg/kg): 0.35 | Median RTV/hCD45 at end of study ([5]; 20.8 mg/kg): 0.0 | EFS T/C ([6]; 2.6 mg/kg): 1.9 | EFS activity ([6]; 2.6 mg/kg): Low | Estimate of median time to event ([6]; 2.6 mg/kg): 38.2 days | Median group response ([6]; 2.6 mg/kg): PD2 (if the TGD value >1.5, the mouse was considered PD2) | Response activity ([6]; 2.6 mg/kg): Int | Tumor volume T/C ([6]; 2.6 mg/kg): 0.38 | Median RTV/hCD45 at end of study ([6]; 2.6 mg/kg): >4 | EFS T/C ([6]; 5.2 mg/kg): >2.1 | EFS activity ([6]; 5.2 mg/kg): Int | Median group response ([6]; 5.2 mg/kg): PD2 (if the TGD value >1.5, the mouse was considered PD2) | Response activity ([6]; 5.2 mg/kg): Int | Tumor volume T/C ([6]; 5.2 mg/kg): 0.38 | Median RTV/hCD45 at end of study ([6]; 5.2 mg/kg): 2.2 | EFS T/C ([6]; 10.4 mg/kg): >2.1 | EFS activity ([6]; 10.4 mg/kg): High | Median group response ([6]; 10.4 mg/kg): MCR | Response activity ([6]; 10.4 mg/kg): High | Tumor volume T/C ([6]; 10.4 mg/kg): 0.08 | Median RTV/hCD45 at end of study ([6]; 10.4 mg/kg): 0.0 | EFS T/C ([6]; 20.8 mg/kg): >2.1 | EFS activity ([6]; 20.8 mg/kg): High | Median group response ([6]; 20.8 mg/kg): MCR | Response activity ([6]; 20.8 mg/kg): High | Tumor volume T/C ([6]; 20.8 mg/kg): 0.02 | Median RTV/hCD45 at end of study ([6]; 20.8 mg/kg): 0.0 | EFS T/C ([7]; 2.6 mg/kg): 1.7 | EFS activity ([7]; 2.6 mg/kg): Low | Estimate of median time to event ([7]; 2.6 mg/kg): 9.6 days | Median group response ([7]; 2.6 mg/kg): PD2 (if the TGD value >1.5, the mouse was considered PD2) | Response activity ([7]; 2.6 mg/kg): Int | Tumor volume T/C ([7]; 2.6 mg/kg): 0.57 | Median RTV/hCD45 at end of study ([7]; 2.6 mg/kg): >4 | EFS T/C ([7]; 5.2 mg/kg): 2.0 | EFS activity ([7]; 5.2 mg/kg): Low | Estimate of median time to event ([7]; 5.2 mg/kg): 11.3 days | Median group response ([7]; 5.2 mg/kg): PD2 (if the TGD value >1.5, the mouse was considered PD2) | Response activity ([7]; 5.2 mg/kg): Int | Tumor volume T/C ([7]; 5.2 mg/kg): 0.44 | Median RTV/hCD45 at end of study ([7]; 5.2 mg/kg): >4 | EFS T/C ([7]; 10.4 mg/kg): 3.1 | EFS activity ([7]; 10.4 mg/kg): Int | Estimate of median time to event ([7]; 10.4 mg/kg): 17.9 days | Median group response ([7]; 10.4 mg/kg): PD2 (if the TGD value >1.5, the mouse was considered PD2) | Response activity ([7]; 10.4 mg/kg): Int | Tumor volume T/C ([7]; 10.4 mg/kg): 0.22 | Median RTV/hCD45 at end of study ([7]; 10.4 mg/kg): >4 | EFS T/C ([7]; 20.8 mg/kg): >7.2 | EFS activity ([7]; 20.8 mg/kg): High | Median group response ([7]; 20.8 mg/kg): MCR | Response activity ([7]; 20.8 mg/kg): High | Tumor volume T/C ([7]; 20.8 mg/kg): 0.15 | Median RTV/hCD45 at end of study ([7]; 20.8 mg/kg): 0.3 | EFS T/C ([8]; 2.6 mg/kg): 2.3 | EFS activity ([8]; 2.6 mg/kg): Int | Estimate of median time to event ([8]; 2.6 mg/kg): 25.2 days | Median group response ([8]; 2.6 mg/kg): PD2 (if the TGD value >1.5, the mouse was considered PD2) | Response activity ([8]; 2.6 mg/kg): Int | Median RTV/hCD45 at end of study ([8]; 2.6 mg/kg): >25% | EFS T/C ([8]; 5.2 mg/kg): >3.8 | EFS activity ([8]; 5.2 mg/kg): Int | Response activity ([8]; 5.2 mg/kg): High | Median RTV/hCD45 at end of study ([8]; 5.2 mg/kg): >25% | EFS T/C ([8]; 10.4 mg/kg): >3.8 | EFS activity ([8]; 10.4 mg/kg): Int | Response activity ([8]; 10.4 mg/kg): High | Median RTV/hCD45 at end of study ([8]; 10.4 mg/kg): 3.1% | EFS T/C ([8]; 20.8 mg/kg): >3.8 | EFS activity ([8]; 20.8 mg/kg): High | Median group response ([8]; 20.8 mg/kg): MCR | Response activity ([8]; 20.8 mg/kg): High | Median RTV/hCD45 at end of study ([8]; 20.8 mg/kg): 0.3%

From article PMC3215888 (Cancer Chemotherapy and Pharmacology, 2011)
